pIC50: −log10 of the molar value. Calls of active or inactive are those of the source. No cut-off for these calls is given here.
Legend:
Leishmania infantum [1] = experiment: Antileishmanial activity against Leishmania infantum MCAN/ES/89/IPZ229/1/89 promastigotes assessed as growth inhibition at 25 uM after 24 hrs; format: functional
Outline: (§1)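 Log-phase L. infantum promastigotes (RPMI-1640, 10% FCS, 25 mM HEPES, pH 7.2, 26 °C) treated at 2×10^6 parasites/mL for 24 h. Screening used 25, 12.5 and 6.25 μM to give percent growth inhibition. Living cells measured by flow cytometry with propidium iodide exclusion. At least three independent experiments.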

Leishmania infantum [2] = experiment: Antileishmanial activity against Leishmania infantum MCAN/ES/89/IPZ229/1/89 promastigotes assessed as growth inhibition at 12.5 uM after 24 hrs; format: functional; outline: as §1
Leishmania infantum [3] = experiment: Antileishmanial activity against Leishmania infantum MCAN/ES/89/IPZ229/1/89 promastigotes assessed as growth inhibition at 6.25 uM after 24 hrs; format: functional; outline: as §1
Jurkat = experiment: Cytotoxicity against human Jurkat cells assessed as live cells in neubauer chamber after 24 hrs by trypan blue assay; format: cell-based
Leishmania infantum [4] = experiment: Ratio of edelfosine IC50 to compound IC50 for Leishmania infantum MCAN/ES/89/IPZ229/1/89 amastigotes; format: functional
Leishmania infantum [5] = experiment: Ratio of miltefosine IC50 to compound IC50 for Leishmania infantum MCAN/ES/89/IPZ229/1/89 amastigotes; format: functional
[6] = Selectivity ratio, ratio of IC50 for human THP1 cells to IC50 for Leishmania infantum MCAN/ES/89/IPZ229/1/89 amastigotes; format: ADME, cell-based; conditions: THP-1 cells, read-out: Ratio IC50
Outline: (§2)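 Selectivity index is IC50 against Jurkat or THP-1 cells divided by IC50 against L. infantum amastigotes. Host cells were treated in log phase at 4×10^5 cells/mL for 24 h at 37 °C, 5% CO2, at 0.08, 0.4, 2.0, 10.0 and 50.0 μM. Viability was measured by flow cytometry with propidium iodide exclusion.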

[7] = Selectivity ratio, ratio of IC50 for human Jurkat cells to IC50 for Leishmania infantum MCAN/ES/89/IPZ229/1/89 amastigotes; format: ADME, cell-based; conditions: read-out: Ratio IC50; outline: as §2
Leishmania infantum [8] = experiment: Antileishmanial activity against Leishmania infantum MCAN/ES/89/IPZ229/1/89 amastigotes after 24 hrs by microscopy; format: functional, organism-based; conditions: MCAN/ES/89/IPZ229/1/89, 24 h
Outline: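 Axenic L. infantum amastigotes (M199, 10% FCS, pH 5.4, 37 °C) treated in log phase at 1×10^6 parasites/mL for 24 h. Living cells counted by flow cytometry with propidium iodide exclusion, with microscopic observation by phase contrast or fluorescence. At least three independent experiments.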

Leishmania infantum [9] = experiment: Antileishmanial activity against Leishmania infantum MCAN/ES/89/IPZ229/1/89 promastigotes after 24 hrs […]; format: functional, organism-based; conditions: MCAN/ES/89/IPZ229/1/89, 24 h; outline: as §1
THP-1 = experiment: Cytotoxicity against human THP1 cells assessed as live cells in neubauer chamber after 24 hrs by trypan blue assay; format: cell-based; conditions: THP-1, 24 h
[10] = Permeability across human Caco2 cells; format: ADME, cell-based; conditions: Caco-2, read-out: permeability
[11] = Human intestinal absorption in human; format: ADME, organism-based; conditions: read-out: HIA
Outline: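 Values are computed, not measured. Human intestinal absorption (%) and Caco-2 permeability (nm/s) were predicted in silico with the PreADMET program.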

Leishmania infantum [12] = experiment: Antileishmanial activity against Leishmania infantum MCAN/ES/89/IPZ229/1/89 amastigotes expressing GFP infected in human THP1 cells assessed as parasite infected cells after 48 hrs by flow cytometry (reference value: 35%); format: functional, THP-1

Structure (SMILES) | GI (Leishmania infantum [1]) [%] | GI (Leishmania infantum [2]) [%] | GI (Leishmania infantum [3]) [%] | pIC50 (Jurkat) | selectivity ratio [6] | selectivity ratio [7] | pIC50 (Leishmania infantum [8]) | pIC50 (Leishmania infantum [9]) | pIC50 (THP-1) | other results
Cc1ccc(C[Se][Se]Cc2ccc(C)cc2)cc1 | 2.5 |  |  |  |  |  |  |  |  | growth inhibition (GI) (Leishmania infantum [2]): inactive; growth inhibition (GI) (Leishmania infantum [3]): inactive
c1ccc2cc(C[Se][Se]Cc3ccc4ccccc4c3)ccc2c1 |  |  |  |  |  |  |  |  |  | growth inhibition (GI) (Leishmania infantum [1]): inactive
COc1ccc(C[Se][Se]Cc2ccc(OC)cc2)cc1 | 31.7 | 9.9 | 0.5 |  |  |  |  |  |  | 
CSc1ccc(C[Se][Se]Cc2ccc(SC)cc2)cc1 | 17.5 |  |  |  |  |  |  |  |  | growth inhibition (GI) (Leishmania infantum [2]): inactive; growth inhibition (GI) (Leishmania infantum [3]): inactive
N#C[Se]Cc1ccccc1[N+](=O)[O-] | 98.6 | 89.8 | 74 | 4.89 | 21 | 38 | 6.47 | 5.48 | 5.15 | Ratio IC50 (Leishmania infantum [4]): 2.4; Ratio IC50 (Leishmania infantum [5]): 8.3
N#C[Se]Cc1ccc(C#N)cc1 | 97 | 80.4 | 51.5 | 4.87 | 15 | 24 | 6.26 | 5.38 | 5.10 | 
N#C[Se]c1ccc(N)c(C(=O)O)c1 |  |  |  |  |  |  |  |  |  | growth inhibition (GI) (Leishmania infantum [1]): inactive
N#C[Se]Cc1cccc(C#N)c1 | 93 | 71.2 | 42.2 | 5.06 | 14 | 16 | 6.28 | 5.22 | 5.12 | 
N#Cc1cccc(C[Se][Se]Cc2cccc(C#N)c2)c1 | 44.3 | 35.4 | 22.6 |  |  |  |  |  |  | 
N#C[Se]c1ccc(N)cc1 | 76.3 | 38.2 | 14.4 | 4.36 | > 5 | 5 | 5.03 | 4.95 | < 4.30 | 
O=[N+]([O-])c1ccc(CC[Se][Se]CCc2ccc([N+](=O)[O-])cc2)cc1 | 28.4 | 3.2 | 1.2 |  |  |  |  |  |  | 
O=[N+]([O-])c1cccc(C[Se][Se]Cc2cccc([N+](=O)[O-])c2)c1 | 41.2 | 29.4 | 18.1 |  |  |  |  |  |  | 
CC(=O)Nc1ccc([Se]C#N)cc1C(=O)O |  |  |  |  |  |  |  |  |  | growth inhibition (GI) (Leishmania infantum [1]): inactive
CN(C)c1ccc([Se]C#N)cc1 | 97.3 | 86.7 | 54.4 | 4.53 | 16 | 10 | 5.55 | 5.03 | 4.35 | 
Brc1ccc(C[Se][Se]Cc2ccc(Br)cc2)cc1 | 12.2 | 1.9 |  |  |  |  |  |  |  | growth inhibition (GI) (Leishmania infantum [3]): inactive
c1ccc(C[Se][Se]Cc2ccccc2)cc1 [BISBENZYLDISELENIDE] | 60.4 | 43.6 | 33.2 | 4.58 | 51 | 41 | 6.20 |  | 4.49 | Papp [10]: 58.3 nm/s; Fa [11]: 100%; Activity (Leishmania infantum [12]): 24%
CCCCCCCCCCCCCCCCOP(=O)([O-])OCC[N+](C)(C)C [MILTEFOSINE] |  |  |  | 4.48 | 7 | 17 | 5.55 | 4.82 | 4.73 | Papp [10]: 21.7 nm/s; Fa [11]: 99%
FC(F)(F)c1ccc(C[Se][Se]Cc2ccc(C(F)(F)F)cc2)cc1 | 12.2 | 6 | 11 |  |  |  |  |  |  | 

From ChEMBL document CHEMBL1806371, “Selenocyanates and diselenides: a new class of potent antileishmanial agents” (Eur J Med Chem, 2011)
